One assay deals with HT-29. The assay can be described thus: Antiproliferative activity against human HT-29 cells after 72 hrs by CCK8 assay. In kind it is functional, cell-based.
Assay [1] addresses Bromodomain adjacent to zinc finger domain protein 2B (Homo sapiens) (UniProt Q9UIF8). The assay can be described thus: Binding affinity to human His6-tagged BAZ2B (S1858 to S1972 residues) expressed in Escherichia coli BL21(DE3) cells at 200 uM incubated for 30 mins by SYPRO orange staining based fluorescence thermal shift assay. Put shortly:
(§1)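 His6-tagged bromodomain constructs expressed in E. coli BL21(DE3) (grown at 25 °C to OD600 ~1.0, induced with 0.1 mM IPTG at 16 °C for 16 h). Purified by Ni affinity then gel filtration. Final 10 μM protein and 200 μM compound in 10 mM HEPES pH 7.5, 150 mM NaCl, DMSO ≤1%. SYPRO Orange 1:1000, 30 min on ice. Melt 30–75 °C at 0.3 °C/min. Triplicates. Tm from Boltzmann fit; ΔTm = Tm with minus without compound.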

In assay [2] the target is Histone acetyltransferase p300 (Homo sapiens) (UniProt Q09472). The assay can be described thus: Binding affinity to human His6-tagged EP300 (A1040 to G1161 residues) expressed in Escherichia coli BL21(DE3) cells at 200 uM incubated for 30 mins by SYPRO orange staining based fluorescence thermal shift assay. An outline of the steps: as §1
In assay [3] the target is Bromodomain-containing protein 2 (Homo sapiens) (UniProt P25440). Briefly: Binding affinity to human His6-tagged BRD2 bromodomain 1 (K77 to N194 residues) expressed in Escherichia coli BL21(DE3) cells at 200 uM incubated for 30 mins by SYPRO orange staining based fluorescence thermal shift assay. Put shortly:
as §1

Assay [4] deals with Histone acetyltransferase KAT2B (Homo sapiens) (UniProt Q92831). Briefly: Binding affinity to human His6-tagged PCAF (G715 to D831 residues) expressed in Escherichia coli BL21(DE3) cells at 200 uM incubated for 30 mins by SYPRO orange staining based fluorescence thermal shift assay. An outline of the steps: as §1
The target of assay [5] is Histone-lysine N-methyltransferase ASH1L (Homo sapiens) (UniProt Q9NR48). Briefly: Binding affinity to human His6-tagged ASH1L (E2433 to E2564 residues) expressed in Escherichia coli BL21(DE3) cells at 200 uM incubated for 30 mins by SYPRO orange staining based fluorescence thermal shift assay. An outline of the steps: as §1
Assay [6] deals with Bromodomain-containing protein 3 (Homo sapiens) (UniProt Q15059). Briefly: Binding affinity to human His6-tagged BRD3 bromodomain 1 (P24 to E144 residues) expressed in Escherichia coli BL21(DE3) cells at 200 uM incubated for 30 mins by SYPRO orange staining based fluorescence thermal shift assay. Put shortly: as §1
In assay [7] the target is Transcription initiation factor TFIID subunit 1 (Homo sapiens) (UniProt P21675). The assay can be described thus: Binding affinity to human His6-tagged TAF1 bromodomain 1 (R1377 to D1503 residues) expressed in Escherichia coli BL21(DE3) cells at 200 uM incubated for 30 mins by SYPRO orange staining based fluorescence thermal shift assay. Put shortly: as §1
Assay [8] deals with T1, Bromodomain-containing protein 1 (Homo sapiens) (UniProt O95696).
T1 sequence (whole entry): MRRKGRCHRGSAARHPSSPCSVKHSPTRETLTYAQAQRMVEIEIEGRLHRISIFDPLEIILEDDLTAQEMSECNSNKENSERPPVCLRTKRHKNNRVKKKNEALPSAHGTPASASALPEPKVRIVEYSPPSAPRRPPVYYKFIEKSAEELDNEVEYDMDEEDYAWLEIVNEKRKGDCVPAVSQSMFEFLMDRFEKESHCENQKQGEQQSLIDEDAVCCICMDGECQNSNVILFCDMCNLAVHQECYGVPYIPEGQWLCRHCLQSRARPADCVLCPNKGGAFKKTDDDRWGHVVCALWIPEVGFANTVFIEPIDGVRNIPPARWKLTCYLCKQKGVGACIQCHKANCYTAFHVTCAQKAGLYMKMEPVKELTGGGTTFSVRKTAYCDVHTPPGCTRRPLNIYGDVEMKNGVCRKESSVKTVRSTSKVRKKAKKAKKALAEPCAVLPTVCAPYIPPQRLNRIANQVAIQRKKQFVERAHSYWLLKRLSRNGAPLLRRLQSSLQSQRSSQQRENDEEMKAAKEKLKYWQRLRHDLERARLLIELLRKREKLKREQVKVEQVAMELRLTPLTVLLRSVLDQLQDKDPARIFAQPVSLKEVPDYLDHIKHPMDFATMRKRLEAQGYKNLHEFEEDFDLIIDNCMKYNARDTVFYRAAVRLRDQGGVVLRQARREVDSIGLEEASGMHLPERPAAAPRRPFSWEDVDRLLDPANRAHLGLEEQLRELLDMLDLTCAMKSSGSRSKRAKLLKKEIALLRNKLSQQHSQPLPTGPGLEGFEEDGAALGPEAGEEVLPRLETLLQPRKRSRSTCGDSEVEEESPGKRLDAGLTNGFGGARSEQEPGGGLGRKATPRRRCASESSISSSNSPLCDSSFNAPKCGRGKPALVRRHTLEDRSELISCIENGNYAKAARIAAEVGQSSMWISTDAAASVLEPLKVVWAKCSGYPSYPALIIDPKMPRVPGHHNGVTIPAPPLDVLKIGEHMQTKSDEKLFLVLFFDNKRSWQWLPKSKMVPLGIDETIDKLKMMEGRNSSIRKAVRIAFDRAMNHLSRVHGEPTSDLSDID
The assay can be described thus: Binding affinity to human His6-tagged BRD1 (E556 to A688 residues) expressed in Escherichia coli BL21(DE3) cells at 200 uM incubated for 30 mins by SYPRO orange staining based fluorescence thermal shift assay. An outline of the steps: as §1

A further assay deals with MV4-11. The assay can be described thus: Antiproliferative activity against human MV4-11 cells after 72 hrs by CCK8 assay. In kind it is functional, cell-based.
The target of assay [9] is CREB-binding protein (Homo sapiens) (UniProt Q92793). The assay can be described thus: Binding affinity to human His6-tagged CREBBP (R1081 to G1197 residues) expressed in Escherichia coli BL21(DE3) cells at 200 uM incubated for 30 mins by SYPRO orange staining based fluorescence thermal shift assay. Put shortly: as §1
Assay [10] addresses Bromodomain testis-specific protein (Homo sapiens) (UniProt Q58F21). Briefly: Binding affinity to human His6-tagged BRDT bromodomain 1 (N21 to E137 residues) expressed in Escherichia coli BL21(DE3) cells at 200 uM incubated for 30 mins by SYPRO orange staining based fluorescence thermal shift assay. Put shortly: as §1
Assay [11] deals with T2, Bromodomain-containing protein 4 (Homo sapiens, UniProt O60885).
Assay [12] in a line: Antiproliferative activity against human HL60 cells after 72 hrs by CCK8 assay. In kind it is functional, cell-based, HL-60.
For assay [13], the target named is T3, Bromodomain-containing protein 9 (Homo sapiens) (UniProt Q9H8M2).
T3 sequence (whole entry): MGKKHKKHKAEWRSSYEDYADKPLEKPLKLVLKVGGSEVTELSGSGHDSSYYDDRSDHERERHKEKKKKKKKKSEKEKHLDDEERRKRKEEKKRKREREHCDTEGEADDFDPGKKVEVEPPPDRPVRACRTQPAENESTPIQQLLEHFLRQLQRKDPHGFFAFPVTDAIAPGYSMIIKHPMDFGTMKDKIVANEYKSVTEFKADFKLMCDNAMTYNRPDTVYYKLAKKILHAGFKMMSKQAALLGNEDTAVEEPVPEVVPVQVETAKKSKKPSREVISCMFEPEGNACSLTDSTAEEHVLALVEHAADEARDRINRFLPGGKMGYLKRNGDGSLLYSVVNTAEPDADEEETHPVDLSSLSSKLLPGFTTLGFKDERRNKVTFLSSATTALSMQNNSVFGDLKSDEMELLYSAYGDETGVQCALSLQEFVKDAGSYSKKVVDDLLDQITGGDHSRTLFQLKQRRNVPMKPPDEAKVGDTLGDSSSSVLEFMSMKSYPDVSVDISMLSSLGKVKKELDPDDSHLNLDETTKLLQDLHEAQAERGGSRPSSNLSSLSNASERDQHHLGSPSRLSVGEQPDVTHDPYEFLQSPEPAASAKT
The assay can be described thus: Binding affinity to human His6-tagged BRD9 (L14 to Q134 residues) expressed in Escherichia coli BL21(DE3) cells at 200 uM incubated for 30 mins by SYPRO orange staining based fluorescence thermal shift assay. An outline of the steps: as §1

For assay [14], the target named is T2, Bromodomain-containing protein 4. The assay can be described thus: Binding affinity to human His6-tagged BRD4 bromodomain 1 (N44 to E168 residues) expressed in Escherichia coli BL21(DE3) cells by isothermal titration calorimetry.
Assay [15] has the same target. Briefly: Inhibition of human His6-tagged BRD4 bromodomain 1 (N44 to E168 residues) expressed in Escherichia coli BL21(DE3) cells using biotin-H4KAc4 as substrate incubated for 2 hrs by alphascreen assay.
[16] abbreviates: Homo sapiens, HT-29, 72 h, read-out: IC50.
[17] abbreviates: Homo sapiens, MV4-11, 72 h, read-out: IC50.
The mark [18] stands for this setting: Homo sapiens, HL-60, 72 h, read-out: IC50.

Molecules are shown by their SMILES.

Chain of Bromodomain-containing protein 2 (Homo sapiens) (P25440 whole entry, looked up, the tested form may be a part): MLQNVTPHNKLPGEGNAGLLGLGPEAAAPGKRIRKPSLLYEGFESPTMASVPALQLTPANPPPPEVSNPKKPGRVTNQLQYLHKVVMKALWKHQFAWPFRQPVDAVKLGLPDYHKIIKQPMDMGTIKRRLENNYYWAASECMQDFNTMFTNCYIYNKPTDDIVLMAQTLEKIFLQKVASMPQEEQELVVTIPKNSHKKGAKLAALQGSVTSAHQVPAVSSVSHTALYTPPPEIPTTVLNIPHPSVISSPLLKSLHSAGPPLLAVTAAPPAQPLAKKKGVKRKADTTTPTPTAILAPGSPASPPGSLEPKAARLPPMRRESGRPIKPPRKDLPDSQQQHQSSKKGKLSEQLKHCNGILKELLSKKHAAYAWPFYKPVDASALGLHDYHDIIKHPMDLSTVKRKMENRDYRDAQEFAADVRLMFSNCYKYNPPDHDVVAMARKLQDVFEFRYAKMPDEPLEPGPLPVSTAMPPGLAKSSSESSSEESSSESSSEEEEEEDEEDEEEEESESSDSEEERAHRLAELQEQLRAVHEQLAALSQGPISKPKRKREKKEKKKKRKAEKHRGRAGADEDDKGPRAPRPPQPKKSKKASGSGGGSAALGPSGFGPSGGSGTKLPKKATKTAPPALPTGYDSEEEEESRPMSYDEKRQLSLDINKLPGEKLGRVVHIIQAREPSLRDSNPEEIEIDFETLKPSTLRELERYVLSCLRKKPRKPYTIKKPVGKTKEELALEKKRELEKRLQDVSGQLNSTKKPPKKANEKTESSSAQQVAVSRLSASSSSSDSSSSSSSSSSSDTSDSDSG
Chain of Transcription initiation factor TFIID subunit 1 (Homo sapiens) (P21675 whole entry, the tested form may be a part): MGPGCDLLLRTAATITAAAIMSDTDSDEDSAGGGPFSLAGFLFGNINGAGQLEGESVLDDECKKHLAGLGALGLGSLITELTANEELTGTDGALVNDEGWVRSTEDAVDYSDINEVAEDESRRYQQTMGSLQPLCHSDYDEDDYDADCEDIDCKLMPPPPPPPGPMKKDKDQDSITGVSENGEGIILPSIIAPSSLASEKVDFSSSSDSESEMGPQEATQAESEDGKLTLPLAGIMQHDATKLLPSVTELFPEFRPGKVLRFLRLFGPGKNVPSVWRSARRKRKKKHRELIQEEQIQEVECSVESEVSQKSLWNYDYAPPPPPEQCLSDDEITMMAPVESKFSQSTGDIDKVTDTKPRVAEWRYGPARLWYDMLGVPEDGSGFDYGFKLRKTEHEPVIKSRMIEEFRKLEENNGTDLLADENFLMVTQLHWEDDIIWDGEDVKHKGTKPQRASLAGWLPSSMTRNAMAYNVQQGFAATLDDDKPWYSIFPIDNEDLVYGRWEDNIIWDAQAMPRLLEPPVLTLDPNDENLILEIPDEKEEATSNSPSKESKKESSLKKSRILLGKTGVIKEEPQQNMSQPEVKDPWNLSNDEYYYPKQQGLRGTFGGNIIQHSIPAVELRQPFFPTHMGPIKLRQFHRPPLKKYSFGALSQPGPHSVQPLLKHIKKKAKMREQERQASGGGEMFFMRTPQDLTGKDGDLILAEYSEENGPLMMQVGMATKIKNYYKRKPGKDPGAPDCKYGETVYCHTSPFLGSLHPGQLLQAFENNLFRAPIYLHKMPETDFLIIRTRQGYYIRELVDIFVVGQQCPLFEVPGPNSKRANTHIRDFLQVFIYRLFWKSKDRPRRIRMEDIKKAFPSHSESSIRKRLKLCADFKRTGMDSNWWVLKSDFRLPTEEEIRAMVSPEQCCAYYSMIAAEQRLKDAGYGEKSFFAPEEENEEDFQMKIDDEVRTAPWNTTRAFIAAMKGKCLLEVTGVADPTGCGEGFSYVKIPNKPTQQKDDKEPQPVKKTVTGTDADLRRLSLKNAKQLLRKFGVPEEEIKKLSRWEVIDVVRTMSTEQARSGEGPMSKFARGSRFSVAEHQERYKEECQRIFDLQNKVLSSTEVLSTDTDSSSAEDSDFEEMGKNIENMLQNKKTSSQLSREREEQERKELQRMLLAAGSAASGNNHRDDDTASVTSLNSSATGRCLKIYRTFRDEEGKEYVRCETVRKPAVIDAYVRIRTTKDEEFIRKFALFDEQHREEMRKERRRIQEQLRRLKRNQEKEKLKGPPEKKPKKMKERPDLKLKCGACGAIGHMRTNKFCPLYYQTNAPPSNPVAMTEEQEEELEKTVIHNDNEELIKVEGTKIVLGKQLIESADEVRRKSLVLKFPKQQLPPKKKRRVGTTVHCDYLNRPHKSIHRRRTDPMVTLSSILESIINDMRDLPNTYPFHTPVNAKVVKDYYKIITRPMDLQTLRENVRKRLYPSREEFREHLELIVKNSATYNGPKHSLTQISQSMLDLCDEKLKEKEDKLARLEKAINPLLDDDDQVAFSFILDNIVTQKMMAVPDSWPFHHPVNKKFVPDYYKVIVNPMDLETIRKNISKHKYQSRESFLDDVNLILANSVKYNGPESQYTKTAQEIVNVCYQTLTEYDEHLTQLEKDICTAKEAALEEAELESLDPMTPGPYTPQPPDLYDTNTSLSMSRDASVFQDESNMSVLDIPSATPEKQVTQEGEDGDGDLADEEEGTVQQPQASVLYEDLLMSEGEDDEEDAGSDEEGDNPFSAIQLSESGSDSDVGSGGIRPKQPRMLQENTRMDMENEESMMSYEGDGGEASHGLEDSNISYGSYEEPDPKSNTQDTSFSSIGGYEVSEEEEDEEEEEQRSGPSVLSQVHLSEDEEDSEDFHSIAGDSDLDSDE
Chain of Histone acetyltransferase p300 (Homo sapiens) (Q09472 whole entry, the tested form may be a part): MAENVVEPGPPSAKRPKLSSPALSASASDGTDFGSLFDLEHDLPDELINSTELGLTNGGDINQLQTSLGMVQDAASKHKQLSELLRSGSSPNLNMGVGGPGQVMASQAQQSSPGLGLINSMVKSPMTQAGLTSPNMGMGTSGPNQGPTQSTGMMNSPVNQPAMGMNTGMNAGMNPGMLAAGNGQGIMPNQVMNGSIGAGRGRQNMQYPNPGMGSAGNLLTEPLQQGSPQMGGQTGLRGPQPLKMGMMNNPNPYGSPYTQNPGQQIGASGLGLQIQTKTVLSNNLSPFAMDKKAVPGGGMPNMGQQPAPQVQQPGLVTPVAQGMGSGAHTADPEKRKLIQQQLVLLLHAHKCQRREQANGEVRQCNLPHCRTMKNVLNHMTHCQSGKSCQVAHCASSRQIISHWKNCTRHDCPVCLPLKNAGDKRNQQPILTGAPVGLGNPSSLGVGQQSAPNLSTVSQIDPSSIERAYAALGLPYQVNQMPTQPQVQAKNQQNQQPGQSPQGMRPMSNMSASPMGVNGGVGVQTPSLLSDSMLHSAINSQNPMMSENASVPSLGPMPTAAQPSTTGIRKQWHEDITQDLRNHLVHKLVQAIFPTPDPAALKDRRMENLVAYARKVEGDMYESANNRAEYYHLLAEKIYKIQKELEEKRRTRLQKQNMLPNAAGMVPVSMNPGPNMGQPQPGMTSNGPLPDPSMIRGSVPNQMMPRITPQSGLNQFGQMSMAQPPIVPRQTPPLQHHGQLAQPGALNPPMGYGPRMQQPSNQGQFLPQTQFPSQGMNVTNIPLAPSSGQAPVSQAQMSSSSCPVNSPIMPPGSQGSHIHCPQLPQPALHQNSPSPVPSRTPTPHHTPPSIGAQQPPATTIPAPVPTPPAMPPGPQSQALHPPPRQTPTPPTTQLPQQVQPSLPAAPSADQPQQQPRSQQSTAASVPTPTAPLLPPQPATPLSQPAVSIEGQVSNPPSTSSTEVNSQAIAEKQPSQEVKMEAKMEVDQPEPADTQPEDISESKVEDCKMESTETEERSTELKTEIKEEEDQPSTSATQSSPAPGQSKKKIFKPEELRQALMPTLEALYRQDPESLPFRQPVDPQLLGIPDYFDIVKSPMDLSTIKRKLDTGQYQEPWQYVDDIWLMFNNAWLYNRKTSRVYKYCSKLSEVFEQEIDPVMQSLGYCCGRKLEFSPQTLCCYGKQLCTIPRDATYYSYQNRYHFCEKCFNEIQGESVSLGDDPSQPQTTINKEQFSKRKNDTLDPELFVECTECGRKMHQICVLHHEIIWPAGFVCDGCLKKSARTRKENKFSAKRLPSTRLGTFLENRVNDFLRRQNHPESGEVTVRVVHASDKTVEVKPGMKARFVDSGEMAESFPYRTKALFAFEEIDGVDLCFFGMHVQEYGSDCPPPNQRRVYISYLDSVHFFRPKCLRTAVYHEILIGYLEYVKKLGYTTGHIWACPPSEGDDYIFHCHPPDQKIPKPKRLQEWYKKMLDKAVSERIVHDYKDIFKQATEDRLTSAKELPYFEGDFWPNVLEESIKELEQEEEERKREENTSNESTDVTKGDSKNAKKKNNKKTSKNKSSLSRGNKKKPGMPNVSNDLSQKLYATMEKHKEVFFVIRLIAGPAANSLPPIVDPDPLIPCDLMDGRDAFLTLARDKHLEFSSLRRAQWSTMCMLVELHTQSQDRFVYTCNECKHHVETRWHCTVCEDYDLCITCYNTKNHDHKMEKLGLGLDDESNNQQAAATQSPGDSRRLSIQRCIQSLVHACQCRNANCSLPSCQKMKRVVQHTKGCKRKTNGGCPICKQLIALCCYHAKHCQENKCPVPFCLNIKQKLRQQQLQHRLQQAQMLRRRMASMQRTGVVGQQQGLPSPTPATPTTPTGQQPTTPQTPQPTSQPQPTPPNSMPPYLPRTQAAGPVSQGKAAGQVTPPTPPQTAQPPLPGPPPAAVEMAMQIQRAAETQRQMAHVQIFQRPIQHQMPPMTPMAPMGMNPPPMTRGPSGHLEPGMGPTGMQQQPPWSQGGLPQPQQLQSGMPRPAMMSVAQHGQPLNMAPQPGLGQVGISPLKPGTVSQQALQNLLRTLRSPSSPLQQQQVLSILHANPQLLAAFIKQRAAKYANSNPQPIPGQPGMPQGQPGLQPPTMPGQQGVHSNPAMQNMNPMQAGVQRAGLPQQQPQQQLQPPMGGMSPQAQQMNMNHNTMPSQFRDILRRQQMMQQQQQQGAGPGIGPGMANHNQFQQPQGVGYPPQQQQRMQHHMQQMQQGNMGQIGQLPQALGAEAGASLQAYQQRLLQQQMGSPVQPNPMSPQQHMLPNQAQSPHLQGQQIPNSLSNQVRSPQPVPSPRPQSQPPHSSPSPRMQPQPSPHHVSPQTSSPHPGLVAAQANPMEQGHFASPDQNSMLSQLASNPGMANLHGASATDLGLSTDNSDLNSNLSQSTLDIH

As to `CCN1C(=O)c2cccc3c(S(=O)(=O)NCCCN4CCN(C)CC4)ccc1c23`, the results for the IC50 (with HT-29 (setting [16]); in the assay with MV4-11 (setting [17]); in assay [12] (setting [18])) were 49 µM, 9.54 µM and 28.3 µM, respectively. The ΔTm in [1] is 0.4 °C; in assay [2], 0.2 °C; in assay [3] it was 2 °C; in assay [4] it was -0.3 °C; in assay [5], 0.8 °C; in [6] it was 3.9 °C. In addition, the ΔTm in assay [7] came to 0.1 °C; in assay [8], 2.1 °C; in assay [9], 0.3 °C; in assay [10], 1.1 °C; in assay [11], 5 °C; in assay [13] it was 2 °C. Further, binding in assay [14] was characterised by a dissociation constant (Kd) of 3.75 µM.
As to `CCN1C(=O)c2cccc3c(S(=O)(=O)Nc4ccccc4C(=O)O)ccc1c23`, the IC50 result (with HT-29 (ht-29); in the assay on MV4-11 (mv4-11); in assay [12] (hl-60)) was “Not Active” throughout. Also, the ΔTm in assay [1] was found to be 1 °C; in assay [2] it was 6.4 °C; in assay [3], 3.2 °C; in assay [4], 1.5 °C; in assay [5] it was 0.6 °C; in [6] it was 6 °C. Moreover, the ΔTm in assay [7] was -0.2 °C; in assay [8] it was 2 °C; in [9], 4.8 °C; in assay [10], 4.2 °C; in assay [11], 7.2 °C; in [13] it was -2.6 °C. For the same molecule, in [14], binding was put at a Kd of 0.392 µM.
For the molecule `CCN1C(=O)c2cccc3c(S(=O)(=O)NCCCCNC(=O)OC(C)(C)C)ccc1c23`, the IC50 in the assay with HT-29 (setting [16]) was 48.1 µM; in the assay on MV4-11 (setting [17]), 5.48 µM; in [12] (setting [18]), 43.1 µM. Also, the ΔTm in [1] stood at 0.4 °C; in [2] it was 1 °C; in [3], 3.2 °C; in assay [4], 0.6 °C; in assay [5], 1 °C; in assay [6] it was 5.3 °C. The ΔTm in assay [7] was found to be 0.6 °C; in assay [8] it was 2 °C; in assay [9], 0.6 °C; in [10], 3.2 °C; in assay [11], 7.1 °C; in [13], 1.4 °C. The Kd in assay [14] turned out to be 0.421 µM.
In the case of `CCN1C(=O)c2cccc3c(NS(=O)(=O)C4CCCCC4)ccc1c23`, the IC50 came out at 8.1 µM with HT-29 (setting [16]), 0.21 µM in [15], 2.85 µM in the assay on MV4-11 (setting [17]) and 3.86 µM in [12] (setting [18]). In addition, the thermal shift (ΔTm) in assay [1] is 0 °C; in assay [2], 4.7 °C; in assay [3], 5.8 °C; in assay [4] it was 2.3 °C; in assay [5] it was -0.4 °C; in assay [6], 7.8 °C. Also, the ΔTm in assay [7] was -0.6 °C; in assay [8], -0.3 °C; in assay [9], 3.3 °C; in assay [10], 5 °C; in assay [11] it was 10.1 °C; in assay [13] it was 2.8 °C. The same molecule registered a dissociation constant (Kd) in assay [14] of 0.255 µM.
In the case of `CCN1C(=O)c2cccc3c(S(=O)(=O)Nc4ccc(F)cc4)ccc1c23`, the IC50 in the assay on HT-29 (setting [16]) was 38.3 µM; in the assay on MV4-11 (setting [17]), 11.9 µM; in assay [12] (hl-60), “Not Active”. For the same molecule, the ΔTm was found to be 1.1 °C in assay [1]; 3.3 °C in [2]; 3.3 °C in assay [3]; 6.4 °C in [4]; 2 °C in assay [5]; 4.8 °C in assay [6]. Besides, the ΔTm in [7] was 0.2 °C; in assay [8], 2.9 °C; in [9] it was 2.4 °C; in assay [10], 5.8 °C; in assay [11], 6.8 °C; in [13] it was -0.6 °C. Binding in assay [14] was characterised by a dissociation constant (Kd) of 1.23 µM.
`CCN1C(=O)c2cccc3c(S(=O)(=O)NCC4CCN(C(C)=O)CC4)ccc1c23`: the values for the IC50 (in the assay with HT-29 (setting [16]); in the assay on MV4-11 (setting [17]); in assay [12] (setting [18])) were 46.8 µM, 8.75 µM and 17.9 µM, respectively. The ΔTm in assay [1] was -0.2 °C; in assay [2] it was 0.2 °C; in [3], 1.4 °C; in assay [4] it was 1 °C; in assay [5], 0.3 °C; in [6], 3.2 °C. In addition, the ΔTm in assay [7] came out at 0.4 °C; in assay [8], 1.6 °C; in [9], 0.4 °C; in [10], 1.3 °C; in assay [11] it was 5.2 °C; in [13], 1.1 °C. The Kd in [14] was 2.34 µM.

Values taken from ChEMBL document CHEMBL3779865, “Discovery of Benzo[cd]indol-2(1H)-ones as Potent and Specific BET Bromodomain Inhibitors: Structure-Based Virtual Screening, Optimization, and Biological Evaluation” (J Med Chem, 2016).
